Measurements published in ChEMBL document CHEMBL1158602, “Dihydro-pyrano[2,3-b]pyridines and tetrahydro-1,8-naphthyridines as CB1 receptor inverse agonists: synthesis, SAR and biological evaluation” (Bioorg Med Chem Lett, 2010).

How the values were obtained:
[1] = target: GABA-A receptor; agonist GABA site; assay: Partial agonist activity at human GABAA receptor; type: functional
[2] = target: GABA-A receptor; agonist GABA site (Homo sapiens) (UniProt P14867+P47870+P28472+P48169+P34903+P18505+P47869+P31644+Q16445); assay: Partial agonist activity at human GABAA receptor at 3 uM; type: functional
[3] = Drug level in rat plasma at 1 mg/kg, iv after 4 hrs; type: ADME, organism-based; design: dose 1 mg/kg, route intravenous; settings: read-out: Drug uptake
How it was run: (§1)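 Rats given 1 mg/kg intravenously; brain and plasma drug concentrations measured 4 h after dosing, and the brain/plasma ratio taken from these levels.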

[4] = Clearance in rat plasma at 1 mg/kg, iv after 4 hrs; type: ADME, organism-based; design: dose 1 mg/kg, route intravenous
[5] = Drug level in rat brain at 1 mg/kg, iv after 4 hrs; type: ADME, organism-based; design: dose 1 mg/kg, route intravenous; settings: read-out: Drug uptake; how it was run: as §1
[6] = target: Voltage-gated inwardly rectifying potassium channel KCNH2 (Homo sapiens, UniProt Q12809)
Rattus norvegicus [7] = assay: Toxicity in diet-induced obese rat assessed as suppression in food intake at 3 mg/kg, po after 18 hrs; type: organism-based; design: dose 3 mg/kg, route oral; settings: in vivo
[8] = Half life in rat at 1 mg/kg, iv after 4 hrs; type: ADME, organism-based; design: dose 1 mg/kg, route intravenous; settings: in vivo
[9] = Ratio of drug level in brain to plasma in rat at 1 mg/kg, iv after 4 hrs; type: ADME, organism-based; design: dose 1 mg/kg, route intravenous; settings: brain and plasma; how it was run: as §1
Rattus norvegicus [10] = assay: Toxicity in diet-induced obese rat assessed as change in body weight at 3 mg/kg, po after 18 hrs (RVb = 6 g); type: organism-based; design: dose 3 mg/kg, route oral; settings: in vivo
How it was run: (§2)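 Diet-induced obese rats dosed orally at 3 mg/kg and monitored for 18 h (overnight); body weight change and food intake compared with vehicle-treated animals.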

[11] = Oral bioavailability in rat at 1 mg/kg, iv after 4 hrs; type: ADME, organism-based; settings: in vivo
Cannabinoid receptor 2 = Cannabinoid receptor 2 (Homo sapiens, UniProt P34972); assay: Binding affinity to human CB2 receptor
Cannabinoid receptor 1 = Cannabinoid receptor 1 (Homo sapiens, UniProt P21554); assay: Binding affinity to human CB1 receptor
Rattus norvegicus [12] = assay: Toxicity in diet-induced obese rat assessed as change in body weight at 3 mg/kg, po after 18 hrs (RVb = 5 g); type: organism-based; design: dose 3 mg/kg, route oral; settings: in vivo
Rattus norvegicus [13] = assay: Toxicity in diet-induced obese rat assessed as change in body weight at 3 mg/kg, po after 18 hrs (RVb = 7 g); type: organism-based; design: dose 3 mg/kg, route oral; settings: in vivo; how it was run: as §2
Rattus norvegicus [14] = assay: Toxicity in diet-induced obese rat assessed as change in body weight at 3 mg/kg, po after 18 hrs (RVb = 10 g); type: organism-based; design: dose 3 mg/kg, route oral; settings: in vivo

Sequence of Cannabinoid receptor 1 (P21554 whole entry): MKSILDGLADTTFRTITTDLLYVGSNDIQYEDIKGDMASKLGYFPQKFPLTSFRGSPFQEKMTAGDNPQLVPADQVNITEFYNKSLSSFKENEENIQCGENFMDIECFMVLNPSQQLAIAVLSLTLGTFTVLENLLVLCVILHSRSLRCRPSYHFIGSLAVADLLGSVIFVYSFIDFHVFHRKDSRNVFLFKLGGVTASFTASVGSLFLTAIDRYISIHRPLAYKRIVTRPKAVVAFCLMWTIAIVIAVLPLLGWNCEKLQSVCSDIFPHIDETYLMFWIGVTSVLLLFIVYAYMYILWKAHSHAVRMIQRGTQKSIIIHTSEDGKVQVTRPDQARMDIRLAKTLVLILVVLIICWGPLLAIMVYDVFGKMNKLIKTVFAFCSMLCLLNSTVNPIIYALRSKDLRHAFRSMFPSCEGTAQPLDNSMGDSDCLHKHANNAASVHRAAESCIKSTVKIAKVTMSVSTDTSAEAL
Sequence of Cannabinoid receptor 2 (P34972 whole entry): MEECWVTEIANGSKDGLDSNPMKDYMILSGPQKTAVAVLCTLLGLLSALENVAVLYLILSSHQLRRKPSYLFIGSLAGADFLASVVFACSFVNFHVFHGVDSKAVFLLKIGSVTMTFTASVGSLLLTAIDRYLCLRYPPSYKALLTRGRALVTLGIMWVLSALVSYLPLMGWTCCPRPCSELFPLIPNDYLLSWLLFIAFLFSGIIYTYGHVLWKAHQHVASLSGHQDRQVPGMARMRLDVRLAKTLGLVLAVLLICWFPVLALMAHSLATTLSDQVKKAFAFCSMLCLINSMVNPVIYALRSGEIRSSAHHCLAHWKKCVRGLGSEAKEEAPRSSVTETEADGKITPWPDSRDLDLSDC
Sequence of Voltage-gated inwardly rectifying potassium channel KCNH2 (Q12809 whole entry): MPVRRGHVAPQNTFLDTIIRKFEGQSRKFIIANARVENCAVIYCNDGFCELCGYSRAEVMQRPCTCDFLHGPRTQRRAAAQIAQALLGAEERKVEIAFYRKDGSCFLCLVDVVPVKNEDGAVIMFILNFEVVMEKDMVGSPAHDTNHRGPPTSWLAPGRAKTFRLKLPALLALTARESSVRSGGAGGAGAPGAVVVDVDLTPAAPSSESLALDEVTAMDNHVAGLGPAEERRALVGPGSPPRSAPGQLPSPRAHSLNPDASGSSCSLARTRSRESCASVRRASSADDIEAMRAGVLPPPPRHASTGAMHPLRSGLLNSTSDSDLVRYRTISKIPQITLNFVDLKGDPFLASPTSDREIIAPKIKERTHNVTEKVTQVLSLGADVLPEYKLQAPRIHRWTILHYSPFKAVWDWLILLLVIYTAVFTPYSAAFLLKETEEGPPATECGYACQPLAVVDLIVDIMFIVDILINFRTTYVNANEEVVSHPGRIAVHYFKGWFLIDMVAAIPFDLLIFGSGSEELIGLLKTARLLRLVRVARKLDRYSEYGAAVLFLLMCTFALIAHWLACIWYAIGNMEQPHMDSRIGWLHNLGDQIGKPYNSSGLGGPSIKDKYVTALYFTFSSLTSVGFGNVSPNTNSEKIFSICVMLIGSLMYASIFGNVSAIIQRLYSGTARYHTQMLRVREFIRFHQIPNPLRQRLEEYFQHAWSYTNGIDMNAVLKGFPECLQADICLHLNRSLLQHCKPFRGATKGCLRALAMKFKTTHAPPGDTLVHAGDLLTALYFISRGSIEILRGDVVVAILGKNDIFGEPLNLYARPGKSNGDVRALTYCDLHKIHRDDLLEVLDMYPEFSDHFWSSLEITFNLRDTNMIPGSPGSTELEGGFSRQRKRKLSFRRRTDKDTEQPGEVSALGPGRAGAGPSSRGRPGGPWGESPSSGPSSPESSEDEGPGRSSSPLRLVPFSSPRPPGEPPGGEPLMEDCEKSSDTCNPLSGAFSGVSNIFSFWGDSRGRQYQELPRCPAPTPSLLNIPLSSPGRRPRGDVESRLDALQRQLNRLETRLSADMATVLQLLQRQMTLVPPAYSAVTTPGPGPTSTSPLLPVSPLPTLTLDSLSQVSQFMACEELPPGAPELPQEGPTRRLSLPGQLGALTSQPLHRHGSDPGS

For `CC(C)(O)C(=O)c1oc2nc(-c3ccc(Cl)cc3Cl)c(-c3ccc(Cl)cc3)cc2c1NC(=O)CO`, the EC50 [1] was 700 nM and the Emax [2] was 18%.
For `CN1c2nc(-c3ccc(Cl)cc3Cl)c(-c3ccc(Cl)cc3)cc2C(C(=O)NCO)CC1(C)C` (single isomer, unassigned; enantiomer 1) [6-(4-CHLOROPHENYL)-7-(2,4-DICHLOROPHENYL)-N-(HYDROXYMETHYL)-1,2,2-TRIMETHYL-1,2,3,4-TETRAHYDRO-1,8-NAPHTHYRIDINE-4-CARBOXAMIDE (ENANTIOMERIC MIX)], the concentration at 4 h [3] was 380 nM, the clearance [4] was 12 mL/min/kg and the concentration at 4 h [5] was 76 nM. It also gave an IC50 [6] of 40 nM, an Activity (Rattus norvegicus [7]) of 55% and a half-life [8] of 4.2 h. For the same molecule, the Kp at 4 h [9] was 0.88, the Activity (Rattus norvegicus [10]) was -8 g and the bioavailability [11] was 25%. The IC50 (Cannabinoid receptor 2) was 801 nM and the IC50 (Cannabinoid receptor 1) was 3.7 nM.
`CC1(C)CC(NC(=O)CCO)c2cc(-c3ccc(Cl)cc3)c(-c3ccc(Cl)cc3Cl)nc2O1` (single isomer, unassigned; enantiomer 1) [N-(6-(4-CHLOROPHENYL)-7-(2,4-DICHLOROPHENYL)-2,2-DIMETHYL-3,4-DIHYDRO-2H-PYRANO[2,3-B]PYRIDIN-4-YL)-3-HYDROXYPROPANAMIDE (ENANTIOMERIC MIX)] gave a clearance [4] of 3 mL/min/kg, an IC50 [6] of 380 nM and an Activity (Rattus norvegicus [7]) of 48%. The half-life [8] was 13 h, the bioavailability [11] was 85% and the Activity (Rattus norvegicus [12]) was -11 g. The IC50 (Cannabinoid receptor 2) was 2460 nM and the IC50 (Cannabinoid receptor 1) was 1.7 nM.
Work on `CC(C)(O)C(=O)NC1CC2(CCCCC2)Oc2nc(-c3ccccc3Cl)c(-c3ccc(Cl)cc3)cc21` (single isomer, unassigned; enantiomer 1) [N-(7'-(2-CHLOROPHENYL)-6'-(4-CHLOROPHENYL)-3',4'-DIHYDROSPIRO[CYCLOHEXANE-1,2'-PYRANO[2,3-B]PYRIDINE]-4'-YL)-2-HYDROXY-2-METHYLPROPANAMIDE (ENANTIOMERIC MIX)] yielded a concentration at 4 h [3] of 3500 nM, a clearance [4] of 62 mL/min/kg and a concentration at 4 h [5] of 116 nM. For the same molecule, the Activity (Rattus norvegicus [7]) was 28%, the Activity (Rattus norvegicus [13]) was 3 g and the half-life [8] was 1.9 h. It also gave a Kp at 4 h [9] of 3.5, a bioavailability [11] of 6% and an IC50 (Cannabinoid receptor 2) of 3200 nM. For the same molecule, the IC50 (Cannabinoid receptor 1) was 0.7 nM.
For `C[C@H](NC(=O)C(C)(C)Oc1ccc(C(F)(F)F)cn1)[C@@H](Cc1ccc(Cl)cc1)c1cccc(C#N)c1` [TARANABANT], the Activity (Rattus norvegicus [7]) was 49% and the Activity (Rattus norvegicus [14]) was -10 g.
